Assay results: ChEMBL document CHEMBL3259739, “Synthesis and structure-activity relationship of trisubstituted thiazoles as Cdc7 kinase inhibitors” (Eur J Med Chem, 2014)

What was measured:
[1] = molecular target: Cyclin-dependent kinase 8 (Homo sapiens) (UniProt P49336); experiment: Inhibition of CDK8 (unknown origin) at 1 uM relative to control; values are per cent of control
[2] = molecular target: Receptor-interacting serine/threonine-protein kinase 2 (Homo sapiens) (UniProt O43353); experiment: Inhibition of RIPK2 (unknown origin) at 1 uM relative to control; conditions: values are per cent of control
How it was run: (§1)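 KinomeSCAN competitive binding panel of 100 kinases; compounds tested at 1 µM in duplicate; read-out is percent […] control.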

[3] = molecular target: Tyrosine-protein kinase ABL1 (Homo sapiens) (UniProt P00519); experiment: Inhibition of phosphorylated ABL1 (unknown origin) at 1 uM relative to control; values are per cent of control
[4] = molecular target: Calcium/calmodulin-dependent protein kinase type II subunit delta (Homo sapiens) (UniProt Q13557); experiment: Inhibition of CAMK2D (unknown origin) at 1 uM relative to control; values are per cent of control
[5] = molecular target: Glycogen synthase kinase-3 beta (Homo sapiens) (UniProt P49841); experiment: Inhibition of GSK3B (unknown origin) at 1 uM relative to control; values are per cent of control
[6] = Intrinsic clearance in human liver microsomes at 1 uM after 30 mins by reverse phase HPLC analysis in presence of NADPH; format: ADME; conditions: read-out: CLH
How it was run: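 Reactions were stopped with MeCN after 0 or 30 min. Samples were analysed by reverse-phase HPLC–tandem MS to give intrinsic clearance (µl/min/mg).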

[7] = molecular target: Serine/threonine-protein kinase PAK 2 (Homo sapiens) (UniProt Q13177); experiment: Inhibition of PAK2 (unknown origin) at 1 uM relative to control; conditions: values are per cent of control
How it was run: as §1

[8] = molecular target: Serine/threonine-protein kinase pim-1 (Homo sapiens, UniProt P11309); experiment: Inhibition of PIM1 (unknown origin) at 1 uM relative to control; conditions: values are per cent of control
How it was run: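 The supplementary panel puts Pim1 in the KinomeSCAN competitive binding format; compounds at 1 µM in duplicate; percent […] control.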

[9] = molecular target: Dual specificity protein kinase CLK4 (Homo sapiens) (UniProt Q9HAZ1); experiment: Inhibition of CLK4 (unknown origin) at 1 uM relative to control; values are per cent of control
[10] = molecular target: T1, Phosphatidylinositol 4,5-bisphosphate 3-kinase catalytic subunit delta isoform (Homo sapiens) (UniProt O00329); experiment: Inhibition of PIK3CD (unknown origin) at 1 uM relative to control; conditions: values are per cent of control
T1 sequence (whole entry): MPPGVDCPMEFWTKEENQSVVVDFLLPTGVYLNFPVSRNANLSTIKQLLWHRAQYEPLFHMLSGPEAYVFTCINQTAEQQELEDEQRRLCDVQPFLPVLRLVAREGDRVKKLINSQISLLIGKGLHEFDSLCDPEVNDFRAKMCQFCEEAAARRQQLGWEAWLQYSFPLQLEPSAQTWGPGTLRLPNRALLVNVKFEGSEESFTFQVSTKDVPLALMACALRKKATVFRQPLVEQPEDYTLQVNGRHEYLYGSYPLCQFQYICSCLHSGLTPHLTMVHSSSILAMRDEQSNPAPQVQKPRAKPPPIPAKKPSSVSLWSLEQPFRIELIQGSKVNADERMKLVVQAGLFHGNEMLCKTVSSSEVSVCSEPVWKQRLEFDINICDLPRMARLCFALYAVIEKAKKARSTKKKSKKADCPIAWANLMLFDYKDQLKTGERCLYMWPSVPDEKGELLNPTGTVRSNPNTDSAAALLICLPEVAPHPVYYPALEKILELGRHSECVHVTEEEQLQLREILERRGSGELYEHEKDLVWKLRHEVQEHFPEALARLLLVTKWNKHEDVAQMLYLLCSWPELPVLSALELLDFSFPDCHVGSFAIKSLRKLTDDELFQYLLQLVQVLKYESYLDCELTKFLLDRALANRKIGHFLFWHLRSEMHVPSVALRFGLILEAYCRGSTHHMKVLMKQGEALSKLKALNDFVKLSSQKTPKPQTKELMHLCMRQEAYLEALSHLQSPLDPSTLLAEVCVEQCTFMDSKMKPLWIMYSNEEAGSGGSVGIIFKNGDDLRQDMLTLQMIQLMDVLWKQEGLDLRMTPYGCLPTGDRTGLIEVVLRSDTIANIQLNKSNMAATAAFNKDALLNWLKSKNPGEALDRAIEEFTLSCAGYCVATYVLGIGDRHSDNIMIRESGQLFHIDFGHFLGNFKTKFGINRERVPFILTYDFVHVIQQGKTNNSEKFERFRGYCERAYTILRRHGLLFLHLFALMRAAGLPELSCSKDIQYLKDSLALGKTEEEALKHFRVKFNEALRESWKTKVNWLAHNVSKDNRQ
How it was run: as §1

[11] = molecular target: T2, Serine/threonine-protein kinase Chk1 (Homo sapiens) (UniProt O14757); experiment: Inhibition of CHEK1 (unknown origin) at 1 uM relative to control; values are per cent of control
T2 sequence (whole entry): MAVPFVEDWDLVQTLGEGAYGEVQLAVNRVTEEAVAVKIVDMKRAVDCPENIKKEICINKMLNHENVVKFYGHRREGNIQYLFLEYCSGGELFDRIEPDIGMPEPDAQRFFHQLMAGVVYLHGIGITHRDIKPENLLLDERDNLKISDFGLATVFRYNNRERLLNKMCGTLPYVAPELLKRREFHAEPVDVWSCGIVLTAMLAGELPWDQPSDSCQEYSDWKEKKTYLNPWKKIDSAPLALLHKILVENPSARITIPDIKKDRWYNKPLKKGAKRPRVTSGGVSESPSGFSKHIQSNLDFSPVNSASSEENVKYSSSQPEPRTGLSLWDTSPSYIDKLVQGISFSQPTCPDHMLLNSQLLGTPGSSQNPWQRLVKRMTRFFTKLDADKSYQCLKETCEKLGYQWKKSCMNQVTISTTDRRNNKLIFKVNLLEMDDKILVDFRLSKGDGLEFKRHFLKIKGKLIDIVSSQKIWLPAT

Sequence of Serine/threonine-protein kinase PAK 2 (Homo sapiens) (Q13177 whole entry): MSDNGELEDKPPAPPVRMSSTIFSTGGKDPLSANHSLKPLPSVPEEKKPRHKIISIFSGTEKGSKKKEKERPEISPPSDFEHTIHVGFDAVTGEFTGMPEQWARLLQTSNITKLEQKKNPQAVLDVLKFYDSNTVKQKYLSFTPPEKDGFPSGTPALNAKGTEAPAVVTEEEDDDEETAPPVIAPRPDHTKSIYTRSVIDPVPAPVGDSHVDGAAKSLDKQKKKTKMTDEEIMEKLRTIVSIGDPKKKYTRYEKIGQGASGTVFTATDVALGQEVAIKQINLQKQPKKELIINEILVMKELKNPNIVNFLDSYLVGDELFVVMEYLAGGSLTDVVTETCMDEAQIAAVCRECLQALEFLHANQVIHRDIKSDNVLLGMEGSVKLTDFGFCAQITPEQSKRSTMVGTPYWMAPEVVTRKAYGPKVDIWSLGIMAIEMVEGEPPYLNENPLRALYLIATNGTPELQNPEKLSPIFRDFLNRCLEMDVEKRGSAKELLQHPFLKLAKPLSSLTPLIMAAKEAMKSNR
Sequence of Glycogen synthase kinase-3 beta (Homo sapiens) (P49841 whole entry, looked up): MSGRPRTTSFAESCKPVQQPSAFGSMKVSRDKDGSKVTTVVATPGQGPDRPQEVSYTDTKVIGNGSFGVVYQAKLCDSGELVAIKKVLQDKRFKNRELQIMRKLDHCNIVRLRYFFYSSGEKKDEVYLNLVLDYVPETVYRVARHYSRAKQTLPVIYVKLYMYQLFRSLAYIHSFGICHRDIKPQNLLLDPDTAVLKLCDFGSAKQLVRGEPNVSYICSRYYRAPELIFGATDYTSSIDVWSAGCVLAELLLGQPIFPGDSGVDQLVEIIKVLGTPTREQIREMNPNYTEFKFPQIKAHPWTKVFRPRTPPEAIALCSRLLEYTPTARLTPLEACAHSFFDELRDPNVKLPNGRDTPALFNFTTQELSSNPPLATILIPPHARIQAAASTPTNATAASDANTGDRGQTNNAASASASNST
Sequence of Serine/threonine-protein kinase pim-1 (P11309 whole entry, looked up): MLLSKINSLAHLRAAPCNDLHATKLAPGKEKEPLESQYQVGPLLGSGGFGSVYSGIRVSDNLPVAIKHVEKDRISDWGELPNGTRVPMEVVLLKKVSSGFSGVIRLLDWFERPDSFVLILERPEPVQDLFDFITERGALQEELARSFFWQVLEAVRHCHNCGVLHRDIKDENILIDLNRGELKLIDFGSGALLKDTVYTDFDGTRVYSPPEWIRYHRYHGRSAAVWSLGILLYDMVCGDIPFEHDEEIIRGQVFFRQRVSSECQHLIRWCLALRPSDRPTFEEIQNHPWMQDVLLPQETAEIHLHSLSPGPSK
Sequence of Cyclin-dependent kinase 8 (Homo sapiens) (P49336 whole entry): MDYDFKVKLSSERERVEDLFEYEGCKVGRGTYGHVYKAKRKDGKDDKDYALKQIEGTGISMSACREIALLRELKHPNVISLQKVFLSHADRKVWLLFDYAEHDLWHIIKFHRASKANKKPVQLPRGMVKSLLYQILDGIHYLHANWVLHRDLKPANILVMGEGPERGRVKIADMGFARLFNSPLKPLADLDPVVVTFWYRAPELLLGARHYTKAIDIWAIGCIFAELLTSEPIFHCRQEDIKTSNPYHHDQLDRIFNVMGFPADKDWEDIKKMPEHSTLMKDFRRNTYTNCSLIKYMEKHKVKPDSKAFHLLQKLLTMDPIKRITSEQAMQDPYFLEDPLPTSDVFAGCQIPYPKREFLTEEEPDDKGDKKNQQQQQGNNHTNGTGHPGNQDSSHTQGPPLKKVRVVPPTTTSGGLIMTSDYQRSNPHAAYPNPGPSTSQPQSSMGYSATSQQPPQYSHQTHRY
Sequence of Calcium/calmodulin-dependent protein kinase type II subunit delta (Homo sapiens) (Q13557 whole entry): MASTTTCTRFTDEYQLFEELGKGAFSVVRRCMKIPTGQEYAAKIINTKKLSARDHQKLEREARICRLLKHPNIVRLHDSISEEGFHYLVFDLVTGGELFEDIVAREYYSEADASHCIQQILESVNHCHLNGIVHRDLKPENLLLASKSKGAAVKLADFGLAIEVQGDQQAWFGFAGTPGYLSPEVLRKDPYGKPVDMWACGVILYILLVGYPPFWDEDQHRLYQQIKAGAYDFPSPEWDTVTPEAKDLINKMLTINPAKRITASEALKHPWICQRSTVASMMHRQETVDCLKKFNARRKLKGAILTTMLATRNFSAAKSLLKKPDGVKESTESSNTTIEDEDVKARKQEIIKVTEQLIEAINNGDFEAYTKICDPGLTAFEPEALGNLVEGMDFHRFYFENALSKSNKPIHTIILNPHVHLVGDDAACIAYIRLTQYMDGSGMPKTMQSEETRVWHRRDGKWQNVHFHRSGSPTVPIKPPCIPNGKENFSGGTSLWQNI
Sequence of Tyrosine-protein kinase ABL1 (Homo sapiens) (P00519 whole entry): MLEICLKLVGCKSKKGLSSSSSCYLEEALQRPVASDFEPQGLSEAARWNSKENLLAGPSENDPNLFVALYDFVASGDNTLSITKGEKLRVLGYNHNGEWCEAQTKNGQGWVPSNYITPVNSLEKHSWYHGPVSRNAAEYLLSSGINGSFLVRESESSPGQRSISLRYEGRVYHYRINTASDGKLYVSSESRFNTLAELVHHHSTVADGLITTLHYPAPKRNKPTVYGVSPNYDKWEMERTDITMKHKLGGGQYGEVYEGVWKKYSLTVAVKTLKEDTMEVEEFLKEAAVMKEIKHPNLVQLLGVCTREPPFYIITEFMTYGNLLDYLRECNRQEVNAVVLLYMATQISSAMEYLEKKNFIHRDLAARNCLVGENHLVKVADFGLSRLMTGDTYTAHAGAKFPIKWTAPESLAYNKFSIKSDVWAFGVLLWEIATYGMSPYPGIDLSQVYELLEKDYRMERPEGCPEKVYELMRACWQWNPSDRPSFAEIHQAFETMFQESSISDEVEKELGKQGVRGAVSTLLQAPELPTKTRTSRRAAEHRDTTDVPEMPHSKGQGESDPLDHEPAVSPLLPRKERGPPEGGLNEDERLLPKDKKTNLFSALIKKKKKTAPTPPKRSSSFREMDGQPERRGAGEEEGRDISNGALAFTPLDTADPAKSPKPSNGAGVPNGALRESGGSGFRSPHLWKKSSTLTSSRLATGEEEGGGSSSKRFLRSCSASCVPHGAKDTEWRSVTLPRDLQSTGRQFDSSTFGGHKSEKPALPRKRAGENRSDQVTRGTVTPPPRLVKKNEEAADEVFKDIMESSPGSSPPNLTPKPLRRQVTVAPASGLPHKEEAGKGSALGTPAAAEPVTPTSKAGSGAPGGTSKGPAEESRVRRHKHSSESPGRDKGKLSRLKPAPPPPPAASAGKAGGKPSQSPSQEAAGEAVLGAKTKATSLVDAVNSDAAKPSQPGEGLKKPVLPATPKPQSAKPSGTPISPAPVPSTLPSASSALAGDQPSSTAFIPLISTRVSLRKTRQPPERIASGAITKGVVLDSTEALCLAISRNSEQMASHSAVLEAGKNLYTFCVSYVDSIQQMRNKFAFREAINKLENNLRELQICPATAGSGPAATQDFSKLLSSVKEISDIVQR
Sequence of Dual specificity protein kinase CLK4 (Homo sapiens) (Q9HAZ1 whole entry, looked up, canonical isoform): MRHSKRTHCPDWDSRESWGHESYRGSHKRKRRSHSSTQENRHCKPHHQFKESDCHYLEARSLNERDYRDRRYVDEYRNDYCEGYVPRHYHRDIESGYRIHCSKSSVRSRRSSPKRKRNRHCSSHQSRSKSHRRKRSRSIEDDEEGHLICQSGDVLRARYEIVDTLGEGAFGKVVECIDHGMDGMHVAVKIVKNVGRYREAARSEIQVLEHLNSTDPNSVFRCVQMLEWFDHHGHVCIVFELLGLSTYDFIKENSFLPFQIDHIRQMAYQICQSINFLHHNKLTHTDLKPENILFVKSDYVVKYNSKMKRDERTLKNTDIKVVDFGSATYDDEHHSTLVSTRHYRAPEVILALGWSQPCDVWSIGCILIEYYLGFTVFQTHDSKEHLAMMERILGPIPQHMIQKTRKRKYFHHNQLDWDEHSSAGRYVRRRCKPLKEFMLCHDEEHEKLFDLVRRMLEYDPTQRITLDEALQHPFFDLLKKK
Sequence of Receptor-interacting serine/threonine-protein kinase 2 (Homo sapiens) (O43353 whole entry): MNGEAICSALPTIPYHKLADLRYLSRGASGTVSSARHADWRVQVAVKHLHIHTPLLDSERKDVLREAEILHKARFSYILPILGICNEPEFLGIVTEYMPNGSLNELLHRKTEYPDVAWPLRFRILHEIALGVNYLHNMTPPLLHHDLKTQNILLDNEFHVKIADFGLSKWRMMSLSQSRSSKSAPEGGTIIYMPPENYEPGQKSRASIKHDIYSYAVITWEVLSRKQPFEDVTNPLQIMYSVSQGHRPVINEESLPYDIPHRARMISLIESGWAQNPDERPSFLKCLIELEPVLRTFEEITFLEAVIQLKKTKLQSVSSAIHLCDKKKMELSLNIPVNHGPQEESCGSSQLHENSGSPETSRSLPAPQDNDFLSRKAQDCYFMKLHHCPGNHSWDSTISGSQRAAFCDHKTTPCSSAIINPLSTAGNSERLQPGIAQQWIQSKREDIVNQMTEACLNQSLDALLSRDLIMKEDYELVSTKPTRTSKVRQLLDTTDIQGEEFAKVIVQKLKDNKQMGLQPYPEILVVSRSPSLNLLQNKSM

residual activity [1] [%]	residual binding, % of control [2] [%]	residual activity [3] [%]	residual activity [4] [%]	residual activity [5] [%]	microsomal CLint at 1 µM [6] [µL/min/mg]	residual binding, % of control [7] [%]	residual binding, % of control [8] [%]	residual activity [9] [%]	residual binding, % of control [10] [%]	residual activity [11] [%]	SMILES
82	99	100	79	100	17	99	75	92	97	100	CCOC(=O)c1sc(-c2ccncc2)nc1O
84	96	90	93	6.8	43	89	99	0	55	78	COc1ccc(-c2nc(-c3ccnc(N)n3)sc2C(N)=O)c(Cl)c1

SMILES	residual activity [1] [%]	residual binding, % of control [2] [%]	residual activity [3] [%]	residual activity [4] [%]	residual activity [5] [%]	microsomal CLint at 1 µM [6] [µL/min/mg]	residual binding, % of control [7] [%]	residual binding, % of control [8] [%]	residual activity [9] [%]	residual binding, % of control [10] [%]	residual activity [11] [%]
NC(=O)c1sc(-c2ccnc(N)n2)nc1-c1ccc(Cl)cc1Cl	97	82	100	90	6.4	19	100	83	0	78	100
